Among the data in ChEMBL document CHEMBL1165909, “Analgesic, anti-pyretic and DNA cleavage studies of novel pyrimidine derivatives of coumarin moiety” (Eur J Med Chem, 2010) are Activity, T and Time values, retold here.

Structures are written as SMILES. Activity calls are given as the source filed them. The rule behind the calls is not given here.

The test system of series [1] is Rattus norvegicus. Nature of the series: Acute toxicity in albino Wistar rat assessed as stomach ulcerhaemorrhagic spots at up to 3 g/kg, po after 24 hrs. The conditions noted are these: in vivo, 3000 mg/kg. The series is classed as organism-based. The gist of the method:
(§1)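 Albino rats of either sex, groups of six, dosed from 100 up to 3000 mg kg^-1 body weight. Watched continuously for 8 h for signs such as altered motor activity, ataxia, tremors, convulsions, sedation and lacrimation. Killed at 24 h; stomach, intestine and liver inspected under magnifying lenses for ulcer-haemorrhagic spots.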

Series [2] relates to Rattus norvegicus. In words: Acute toxicity in albino Wistar rat assessed as sedation at up to 3 g/kg, po after 24 hrs. The conditions noted are these: in vivo, 3000 mg/kg. The series is classed as organism-based. The gist of the method:
as §1

Series [3] concerns Rattus norvegicus. In words: Antipyretic activity against brewer's yeast-induced hyperthermia in albino Wistar rat assessed as change in rectal temperature at 100 mg/kg, po after 5 hrs (reference value: 34.36 +/- 0.14 degC). The format is functional.
Series [4] concerns Rattus norvegicus. In words: Antipyretic activity against brewer's yeast-induced hyperthermia in albino Wistar rat assessed as change in rectal temperature at 100 mg/kg, po after 6 hrs (reference value: 33.44 +/- 0.18 degC). The series is classed as functional.
For series [5], the system named is Rattus norvegicus. Nature of the series: Antipyretic activity against brewer's yeast-induced hyperthermia in albino Wistar rat assessed as change in rectal temperature at 100 mg/kg, po after 1 hr (reference value: 33.78 +/- 0.18 degC). The series is classed as functional.
Series [6] relates to Rattus norvegicus. In words: Acute toxicity in albino Wistar rat assessed as tremors at up to 3 g/kg, po after 24 hrs. The conditions noted are these: in vivo, 3000 mg/kg. The format is organism-based. The gist of the method: as §1
The test system of series [7] is Rattus norvegicus. In words: Acute toxicity in albino Wistar rat assessed as haemorrhagic spots at up to 3 g/kg, po after 24 hrs. The format is organism-based. To be noted: in vivo, 3000 mg/kg. The gist of the method:
as §1

The test system of series [8] is Rattus norvegicus. Nature of the series: Acute toxicity in albino Wistar rat assessed as convulsion at up to 3 g/kg, po after 24 hrs. The conditions noted are these: in vivo, 3000 mg/kg. The format is organism-based. The gist of the method: as §1
Series [9] deals with Rattus norvegicus. Nature of the series: Analgesic activity in albino Wistar rat assessed as reaction time required for tail flicking at 25 mg/kg, po after 60 mins by tail-flick method (reference value: 4 +/- 0.360 sec). The series is classed as functional.
For series [10], the system named is Rattus norvegicus. Nature of the series: Acute toxicity in albino Wistar rat assessed as ulceration at up to 3 g/kg, po after 24 hrs. The series is classed as organism-based. The conditions noted are these: in vivo, 3000 mg/kg. In a few lines:
as §1

In series [11] the test system is Rattus norvegicus. In words: Antipyretic activity against brewer's yeast-induced hyperthermia in albino Wistar rat assessed as change in rectal temperature at 100 mg/kg, po after 3 hrs (reference value: 32.80 +/- 0.09 degC). The series is classed as functional.
Series [12] has as its system Rattus norvegicus. Nature of the series: Analgesic activity in albino Wistar rat assessed as reaction time required for tail flicking at 25 mg/kg, po after 30 mins by tail-flick method (reference value: 3.97 +/- 0.287 sec). The format is functional. On the technique in general: In hot-plate and tail-flick tests a longer latency is read as antinociception.
Series [13] relates to Rattus norvegicus. Nature of the series: Acute toxicity in albino Wistar rat assessed as intestine ulcerhaemorrhagic spots at up to 3 g/kg, po after 24 hrs. The format is organism-based. The conditions noted are these: in vivo, 3000 mg/kg. In a few lines: as §1
In series [14] the test system is Nucleic Acid. In words: Induction of Escherichia coli DNA cleavage at 25 mg after 24 hrs by agarose gel electrophoresis method. The format is nucleic-acid assay. In a few lines: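 E. coli grown in nutrient broth 24 h at 37 °C. Genomic DNA isolated by SDS lysis, phenol (55 °C, 10 min), chloroform:isoamyl alcohol extraction and ethanol precipitation, dissolved in TAE. Compounds at 1 mg/ml in DMF added to DNA, incubated 2 h at 37 °C. Run on agarose gel at 50 V about 30 min, stained with ethidium bromide, bands compared with DNA marker.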

The subject of series [15] is Rattus norvegicus. In words: Acute toxicity in albino Wistar rat assessed as mortality at up to 3 g/kg, po after 24 hrs. The series is classed as organism-based. The conditions noted are these: in vivo, 3000 mg/kg. The gist of the method: as §1
Series [16] concerns Rattus norvegicus. In words: Analgesic activity in albino Wistar rat assessed as reaction time required for tail flicking at 25 mg/kg, po after 90 mins by tail-flick method (reference value: 3.87 +/- 0.355 sec). The series is classed as functional.
Series [17] has as its system Rattus norvegicus. In words: Antipyretic activity against brewer's yeast-induced hyperthermia in albino Wistar rat assessed as change in rectal temperature at 300 mg/kg, po after 3 hrs (reference value: 32.80 +/- 0.09 degC). The series is classed as functional.
Series [18] deals with Rattus norvegicus. Nature of the series: Antipyretic activity against brewer's yeast-induced hyperthermia in albino Wistar rat assessed as change in rectal temperature at 300 mg/kg, po after 6 hrs (reference value: 33.44 +/- 0.18 degC). The series is classed as functional.
The subject of series [19] is Rattus norvegicus. Nature of the series: Antipyretic activity against brewer's yeast-induced hyperthermia in albino Wistar rat assessed as change in rectal temperature at 300 mg/kg, po after 1 hr (reference value: 33.78 +/- 0.18 degC). The format is functional.
In series [20] the test system is Rattus norvegicus. In words: Antipyretic activity against brewer's yeast-induced hyperthermia in albino Wistar rat assessed as change in rectal temperature at 300 mg/kg, po after 5 hrs (reference value: 34.36 +/- 0.14 degC). The format is functional.

With `Cc1ccc2oc(=O)cc(COc3ccc(-c4cc(-c5ccccc5)nc(O)n4)cc3)c2c1`, the Activity result in series [1], in [2], in series [6], in [7], in [8] and in series [10] was “Non-toxic” throughout. Further, the Activity result in series [13] and in series [15] was “Non-toxic” throughout. The T in [3] was 33.12 °C; in series [4] it was 32.97 °C; in series [5] it was 33.18 °C; in [11], 32.31 °C. The Time was determined as 5.46 s in [9], 4.48 s in series [12] and 6.2 s in [16]. Besides, the outcome in series [14] was Active.

For the compound `Cc1ccc2c(COc3ccc(-c4cc(-c5ccccc5)nc(O)n4)cc3)cc(=O)oc2c1`, the Activity result in series [1], in series [2], in series [6], in series [7], in [8] and in [10] was “Non-toxic” each time. Also, the Activity entry in series [13] and in series [15] was “Non-toxic” throughout. The T came to 33.1 °C in series [3], 32.4 °C in [4], 32.4 °C in series [5] and 32.84 °C in [11]. The Time in series [9] is 6.25 s; in series [12], 4.5 s; in series [16], 7.75 s. The outcome in [14] was Active.

In the case of `O=c1cc(COc2ccc(-c3cc(-c4ccccc4)nc(S)n3)cc2)c2ccc3ccccc3c2o1`, the Activity entry in series [1], in series [2], in [6], in series [7], in series [8] and in [10] was “Non-toxic” each time. The Activity entry in series [13] and in series [15] was “Non-toxic” in each case. The T in series [3] came out at 33.09 °C; in series [4], 32.5 °C; in [5], 33.01 °C; in series [11], 32 °C. Moreover, the Time in [9] was 5.25 s; in [12], 4.52 s; in series [16] it was 6.25 s. The outcome in series [14] was Active.

Consider `Cc1ccc2c(COc3ccc(-c4cc(-c5ccccc5)nc(S)n4)cc3)cc(=O)oc2c1`, for which the Activity entry in [1], in series [2], in series [6], in [7], in [8] and in [10] was “Non-toxic” each time. The Activity result in series [13] and in [15] was “Non-toxic” in each case. The T worked out at 32.9 °C in series [3], 31.82 °C in series [4], 32.81 °C in series [5] and 32.66 °C in [11]. The Time in series [9] is recorded as 7.25 s; in series [12], 4.5 s; in series [16] it was 7.5 s. Moreover, the result in series [14] was Active.

With `CC(=O)Oc1ccccc1C(=O)O` [ASPIRIN], the T was 32 °C in [17], 32.38 °C in series [18], 32.82 °C in series [19] and 32.3 °C in series [20].

As to `O=c1cc(COc2ccc(-c3cc(-c4ccccc4)nc(O)n3)cc2)c2cc(Cl)ccc2o1`, the Activity result in [1], in series [2], in series [6], in series [7], in series [8] and in [10] was “Non-toxic” each time. Further, the Activity result in [13] and in series [15] was “Non-toxic” in each case. The T in series [3] stood at 33.28 °C; in series [4] it was 32.61 °C; in series [5], 33.18 °C; in [11], 32.64 °C. In addition, the Time in series [9] is 4.04 s; in series [12], 4.02 s; in [16], 4.25 s. For the same compound, the outcome in series [14] was Active.

With `O=c1cc(COc2ccc(-c3cc(-c4ccccc4)nc(O)n3)cc2)c2ccc3ccccc3c2o1`, the Activity entry in series [1], in [2], in [6], in series [7], in series [8] and in series [10] was “Non-toxic” each time. Besides, the Activity result in [13] and in series [15] was “Non-toxic” in each case. In addition, the T in series [3] is 33.44 °C; in series [4], 32.74 °C; in series [5], 32.25 °C; in series [11], 32.68 °C. Further, the figures for the Time in series [9], in [12] and in series [16] were 6.25 s, 4.75 s and 7.25 s, respectively. For the same compound, the outcome in series [14] was Active.
